Measured values: ChEMBL document CHEMBL4387700, “A novel, potent, and orally bioavailable thiazole HCV NS5A inhibitor for the treatment of hepatitis C virus” (Eur J Med Chem, 2019)

Experiment: Cytotoxicity against human HuH7 cells assessed as reduction in cell viability by MTS assay
Format: cell-based, Huh-7
Outline: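 Viability of Huh-7 cells was read by MTS assay.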

Structure (SMILES) | CC50 [µM]
CCCCCC(=O)N[C@@H](C(=O)N1CCC[C@H]1c1ncc(-c2ccc(-c3ccc(-c4cnc([C@@H]5CCCN5C(=O)[C@H](NC(=O)CCCCC)c5ccccc5)s4)cc3)cc2)s1)c1ccccc1 | > 50
CN(C)CCC(=O)N[C@H](C(=O)N1CCC[C@H]1c1ncc(-c2ccc(-c3ccc(-c4cnc([C@@H]5CCCN5C(=O)[C@H](NC(=O)CCN(C)C)c5ccccc5)s4)cc3)cc2)s1)c1ccccc1 | > 50
CC(C)C[C@@H](NC(=O)C1CC1)C(=O)N1CCC[C@H]1c1ncc(-c2ccc(-c3ccc(-c4cnc([C@@H]5CCCN5C(=O)[C@@H](CC(C)C)NC(=O)C5CC5)s4)cc3)cc2)s1 | > 50
O=C(N[C@@H](C(=O)N1CCC[C@H]1c1ncc(-c2ccc(-c3ccc(-c4cnc([C@@H]5CCCN5C(=O)[C@H](NC(=O)c5ccsc5)c5ccccc5)s4)cc3)cc2)s1)c1ccccc1)c1ccsc1 | > 50
O=C(N[C@H](C(=O)N1CCC[C@H]1c1ncc(-c2ccc(-c3ccc(-c4cnc([C@@H]5CCCN5C(=O)[C@H](NC(=O)c5ccoc5)c5ccccc5)s4)cc3)cc2)s1)c1ccccc1)c1ccoc1 | > 50
CC(C)C(=O)N[C@@H](C(=O)N1CCC[C@H]1c1ncc(-c2ccc(-c3ccc(-c4cnc([C@@H]5CCCN5C(=O)[C@H](NC(=O)C(C)C)c5ccccc5)s4)cc3)cc2)s1)c1ccccc1 | > 50
O=C(N[C@@H](C(=O)N1CCC[C@H]1c1ncc(-c2ccc(-c3ccc(-c4cnc([C@@H]5CCCN5C(=O)[C@H](NC(=O)c5ccncc5)c5ccccc5)s4)cc3)cc2)s1)c1ccccc1)c1ccncc1 | > 50
O=C(N[C@@H](C(=O)N1CCC[C@H]1c1ncc(-c2ccc(-c3ccc(-c4cnc([C@@H]5CCCN5C(=O)[C@H](NC(=O)c5ccccc5)c5ccccc5)s4)cc3)cc2)s1)c1ccccc1)c1ccccc1 | > 50
O=C(N[C@H](C(=O)N1CCC[C@H]1c1ncc(-c2ccc(-c3ccc(-c4cnc([C@@H]5CCCN5C(=O)[C@H](NC(=O)C5CCCCC5)c5ccccc5)s4)cc3)cc2)s1)c1ccccc1)C1CCCCC1 | > 50
O=C(N[C@@H](C(=O)N1CCC[C@H]1c1ncc(-c2ccc(-c3ccc(-c4cnc([C@@H]5CCCN5C(=O)[C@H](NC(=O)C5CCC5)c5ccccc5)s4)cc3)cc2)s1)c1ccccc1)C1CCC1 | > 50
O=C(CCN1CCCCC1)N[C@H](C(=O)N1CCC[C@H]1c1ncc(-c2ccc(-c3ccc(-c4cnc([C@@H]5CCCN5C(=O)[C@H](NC(=O)CCN5CCCCC5)c5ccccc5)s4)cc3)cc2)s1)c1ccccc1 | > 50
CCOC(=O)N[C@H](C(=O)N1CCC[C@H]1c1ncc(-c2ccc(-c3ccc(-c4cnc([C@@H]5CCCN5C(=O)[C@@H](NC(=O)OCC)C(C)C)s4)cc3)cc2)s1)C(C)C | > 50
O=C(N[C@H](C(=O)N1CCC[C@H]1c1ncc(-c2ccc(-c3ccc(-c4cnc([C@@H]5CCCN5C(=O)[C@H](NC(=O)C5CCCC5)c5ccccc5)s4)cc3)cc2)s1)c1ccccc1)C1CCCC1 | > 50
CCC(=O)N[C@@H](C(=O)N1CCC[C@H]1c1ncc(-c2ccc(-c3ccc(-c4cnc([C@@H]5CCCN5C(=O)[C@H](NC(=O)CC)c5ccccc5)s4)cc3)cc2)s1)c1ccccc1 | > 50
CC(C)C(=O)N[C@H](C(=O)N1CCC[C@H]1c1ncc(-c2ccc(-c3ccc(-c4cnc([C@@H]5CCCN5C(=O)[C@H](NC(=O)C(C)C)c5ccccc5)s4)cc3)cc2)s1)c1ccccc1 | > 50
O=C(N[C@@H](C(=O)N1CCC[C@H]1c1ncc(-c2ccc(-c3ccc(-c4cnc([C@@H]5CCCN5C(=O)[C@H](NC(=O)N5CCCC5)c5ccccc5)s4)cc3)cc2)s1)c1ccccc1)N1CCCC1 | > 50
O=C(N[C@H](C(=O)N1CCC[C@H]1c1ncc(-c2ccc(-c3ccc(-c4cnc([C@@H]5CCCN5C(=O)[C@H](NC(=O)C5CCC5)c5ccccc5)s4)cc3)cc2)s1)c1ccccc1)C1CCC1 | > 50
O=C(N[C@@H](C(=O)N1CCC[C@H]1c1ncc(-c2ccc(-c3ccc(-c4cnc([C@@H]5CCCN5C(=O)[C@H](NC(=O)c5ccccn5)c5ccccc5)s4)cc3)cc2)s1)c1ccccc1)c1ccccn1 | > 50
COC(=O)N[C@@H](CC(C)C)C(=O)N1CCC[C@H]1c1ncc(-c2ccc(-c3ccc(-c4cnc([C@@H]5CCCN5C(=O)[C@H](CC(C)C)NC(=O)OC)s4)cc3)cc2)s1 | > 50
CCCC[C@@H](NC(=O)C1CC1)C(=O)N1CCC[C@H]1c1ncc(-c2ccc(-c3ccc(-c4cnc([C@@H]5CCCN5C(=O)[C@@H](CCCC)NC(=O)C5CC5)s4)cc3)cc2)s1 | > 50
COC(=O)N[C@H](C(=O)N1CCC[C@H]1c1ncc(-c2ccc(-c3ccc(-c4cnc([C@@H]5CCCN5C(=O)[C@@H](NC(=O)OC)C(C)(C)C)s4)cc3)cc2)s1)C(C)(C)C | > 50
C[C@@H](NC(=O)C1CC1)C(=O)N1CCC[C@H]1c1ncc(-c2ccc(-c3ccc(-c4cnc([C@@H]5CCCN5C(=O)[C@@H](C)NC(=O)C5CC5)s4)cc3)cc2)s1 | > 50
COC(=O)N[C@@H](C)C(=O)N1CCC[C@H]1c1ncc(-c2ccc(-c3ccc(-c4cnc([C@@H]5CCCN5C(=O)[C@H](C)NC(=O)OC)s4)cc3)cc2)s1 | > 50
CCCC[C@H](NC(=O)OC)C(=O)N1CCC[C@H]1c1ncc(-c2ccc(-c3ccc(-c4cnc([C@@H]5CCCN5C(=O)[C@H](CCCC)NC(=O)OC)s4)cc3)cc2)s1 | > 50

Structure (SMILES) | CC50 [µM]
CCC(=O)N[C@H](C(=O)N1CCC[C@H]1c1ncc(-c2ccc(-c3ccc(-c4cnc([C@@H]5CCCN5C(=O)[C@H](NC(=O)CC)c5ccccc5)s4)cc3)cc2)s1)c1ccccc1 | > 50
O=C(CCN1CCCC1)N[C@@H](C(=O)N1CCC[C@H]1c1ncc(-c2ccc(-c3ccc(-c4cnc([C@@H]5CCCN5C(=O)[C@H](NC(=O)CCN5CCCC5)c5ccccc5)s4)cc3)cc2)s1)c1ccccc1 | > 50
CC(C)(C)[C@@H](NC(=O)C1CC1)C(=O)N1CCC[C@H]1c1ncc(-c2ccc(-c3ccc(-c4cnc([C@@H]5CCCN5C(=O)[C@H](NC(=O)C5CC5)C(C)(C)C)s4)cc3)cc2)s1 | > 50
CC(C)(C)C(=O)N[C@H](C(=O)N1CCC[C@H]1c1ncc(-c2ccc(-c3ccc(-c4cnc([C@@H]5CCCN5C(=O)[C@H](NC(=O)C(C)(C)C)c5ccccc5)s4)cc3)cc2)s1)c1ccccc1 | > 50
CC(=O)N[C@@H](C(=O)N1CCC[C@H]1c1ncc(-c2ccc(-c3ccc(-c4cnc([C@@H]5CCCN5C(=O)[C@H](NC(C)=O)c5ccccc5)s4)cc3)cc2)s1)c1ccccc1 | > 50
O=C(N[C@H](C(=O)N1CCC[C@H]1c1ncc(-c2ccc(-c3ccc(-c4cnc([C@@H]5CCCN5C(=O)[C@H](NC(=O)N5CCOCC5)c5ccccc5)s4)cc3)cc2)s1)c1ccccc1)N1CCOCC1 | > 50
O=C(N[C@@H](C(=O)N1CCC[C@H]1c1ncc(-c2ccc(-c3ccc(-c4cnc([C@@H]5CCCN5C(=O)[C@H](NC(=O)c5ccco5)c5ccccc5)s4)cc3)cc2)s1)c1ccccc1)c1ccco1 | > 50
O=C(N[C@@H](C(=O)N1CCC[C@H]1c1ncc(-c2ccc(-c3ccc(-c4cnc([C@@H]5CCCN5C(=O)[C@H](NC(=O)N5CCCCC5)c5ccccc5)s4)cc3)cc2)s1)c1ccccc1)N1CCCCC1 | > 50
O=C(Cc1ccccc1)N[C@@H](C(=O)N1CCC[C@H]1c1ncc(-c2ccc(-c3ccc(-c4cnc([C@@H]5CCCN5C(=O)[C@H](NC(=O)Cc5ccccc5)c5ccccc5)s4)cc3)cc2)s1)c1ccccc1 | > 50
O=C(N[C@H](C(=O)N1CCC[C@H]1c1ncc(-c2ccc(-c3ccc(-c4cnc([C@@H]5CCCN5C(=O)[C@H](NC(=O)c5cccs5)c5ccccc5)s4)cc3)cc2)s1)c1ccccc1)c1cccs1 | > 50
O=C(N[C@H](C(=O)N1CCC[C@H]1c1ncc(-c2ccc(-c3ccc(-c4cnc([C@@H]5CCCN5C(=O)[C@H](NC(=O)c5ccccc5)c5ccccc5)s4)cc3)cc2)s1)c1ccccc1)c1ccccc1 | > 50
COC(=O)N[C@H](C(=O)N1CCC[C@H]1c1ncc(-c2ccc(-c3ccc(-c4cnc([C@@H]5CCCN5C(=O)[C@H](NC(=O)OC)c5ccccc5)s4)cc3)cc2)s1)c1ccccc1 | > 50
O=C(N[C@@H](C(=O)N1CCC[C@H]1c1ncc(-c2ccc(-c3ccc(-c4cnc([C@@H]5CCCN5C(=O)[C@H](NC(=O)C5CC5)C5CCCCC5)s4)cc3)cc2)s1)C1CCCCC1)C1CC1 | > 50
O=C(CCn1cccc1)N[C@H](C(=O)N1CCC[C@H]1c1ncc(-c2ccc(-c3ccc(-c4cnc([C@@H]5CCCN5C(=O)[C@H](NC(=O)CCn5cccc5)c5ccccc5)s4)cc3)cc2)s1)c1ccccc1 | > 50
O=C(CCN1CCCCC1)N[C@@H](C(=O)N1CCC[C@H]1c1ncc(-c2ccc(-c3ccc(-c4cnc([C@@H]5CCCN5C(=O)[C@H](NC(=O)CCN5CCCCC5)c5ccccc5)s4)cc3)cc2)s1)c1ccccc1 | > 50
CN1CCN(CCC(=O)N[C@H](C(=O)N2CCC[C@H]2c2ncc(-c3ccc(-c4ccc(-c5cnc([C@@H]6CCCN6C(=O)[C@H](NC(=O)CCN6CCN(C)CC6)c6ccccc6)s5)cc4)cc3)s2)c2ccccc2)CC1 | > 50
O=C(N[C@H](C(=O)N1CCC[C@H]1c1ncc(-c2ccc(-c3ccc(-c4cnc([C@@H]5CCCN5C(=O)[C@H](NC(=O)N5CCCCC5)c5ccccc5)s4)cc3)cc2)s1)c1ccccc1)N1CCCCC1 | > 50
CC(C)[C@@H](NC(=O)C1CC1)C(=O)N1CCC[C@H]1c1ncc(-c2ccc(-c3ccc(-c4cnc([C@@H]5CCCN5C(=O)[C@H](NC(=O)C5CC5)C(C)C)s4)cc3)cc2)s1 | > 50
O=C(N[C@H](C(=O)N1CCC[C@H]1c1ncc(-c2ccc(-c3ccc(-c4cnc([C@@H]5CCCN5C(=O)[C@H](NC(=O)c5cccnc5)c5ccccc5)s4)cc3)cc2)s1)c1ccccc1)c1cccnc1 | > 50
O=C(CCN1CCOCC1)N[C@@H](C(=O)N1CCC[C@H]1c1ncc(-c2ccc(-c3ccc(-c4cnc([C@@H]5CCCN5C(=O)[C@H](NC(=O)CCN5CCOCC5)c5ccccc5)s4)cc3)cc2)s1)c1ccccc1 | > 50
CCCCC(=O)N[C@H](C(=O)N1CCC[C@H]1c1ncc(-c2ccc(-c3ccc(-c4cnc([C@@H]5CCCN5C(=O)[C@H](NC(=O)CCCC)c5ccccc5)s4)cc3)cc2)s1)c1ccccc1 | > 50
O=C(N[C@@H](C(=O)N1CCC[C@H]1c1ncc(-c2ccc(-c3ccc(-c4cnc([C@@H]5CCCN5C(=O)[C@H](NC(=O)c5ccoc5)c5ccccc5)s4)cc3)cc2)s1)c1ccccc1)c1ccoc1 | > 50
O=C(N[C@@H](C(=O)N1CCC[C@H]1c1ncc(-c2ccc(-c3ccc(-c4cnc([C@@H]5CCCN5C(=O)[C@H](NC(=O)N5CCOCC5)c5ccccc5)s4)cc3)cc2)s1)c1ccccc1)N1CCOCC1 | > 50
